# Experimental data published in ChEMBL document CHEMBL5705892, “MK-2206, an allosteric Akt inhibitor, enhances antitumor efficacy by standard chemotherapeutic agents or molecular targeted drugs in vitro and in vivo” (Mol Cancer Ther, 2010).
# Activity calls are given as the source filed them. The calls are words filed in the database; no cut-off is given here.
# How the values were obtained:
# NCI-H1299 [1] = assay: Synergistic antiproliferative activity against human NCI-H1299 cells assessed as combination index at ED50 measured after 72 hrs in presence of erlotinib by celltiter-glo assay; assay type: functional
# Calu-6 = assay: Synergistic antiproliferative activity against human Calu-6 cells assessed as combination index at ED50 measured after 72 hrs in presence of erlotinib by celltiter-glo assay; assay type: functional
# Procedure, shortened: (§1)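 Cells grown in RPMI 1640 with 10% heat-inactivated FBS at 37°C, 5% CO₂. Seeded at 2 to 3 × 10³ per well; drugs added 24 h later. […] Viability read as cellular ATP by CellTiter-Glo. CI calculated by Chou–Talalay from median-effect plots at ED50, ED75 and ED90.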
# NCI-H358 = assay: Synergistic antiproliferative activity against human NCI-H358 cells assessed as combination index at ED75 measured after 72 hrs in presence of erlotinib by celltiter-glo assay; assay type: functional
# SK-BR-3 [2] = assay: Synergistic antiproliferative activity against human SK-BR-3 cells assessed as combination index at ED90 measured after 72 hrs in presence of lapatinib by celltiter-glo assay; assay type: functional
# NCI-H1299 [3] = assay: Synergistic antiproliferative activity against human NCI-H1299 cells assessed as fold change in erlotinib IC50 at 1 umol/L measured after 72 hrs in presence of erlotinib by celltiter-glo assay relative to erlotinib alone; assay type: functional; details: dose 1 µmol/L
# NCI-H292 = assay: Induction of apoptosis in human NCI-H292 cells assessed as increase in caspase-3/7 activity up to 3 umol/L measured after 48 hrs by caspase-glo 3/7 assay; assay type: functional, cell-based; details: dose <= 3.0 µmol/L
# Procedure, shortened: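 Caspase-3/7 activity was measured by Caspase-Glo 3/7 and expressed as fold over DMSO vehicle control. The experiment was done twice.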
# [4] = molecular target: RAC-alpha serine/threonine-protein kinase (Homo sapiens) (UniProt P31749); assay: Inhibition of AKT in human A-431 cells assessed as reduction in AKT phosphorylation at S473 residue at 5 umol/L measured after 5 hrs in presence of erlotinib by Western blot analysis; assay type: cell-based; details: dose 5.0 µmol/L
# Procedure, shortened: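 Cells were lysed in Tris-HCl pH 7.5, 150 mM NaCl, 1% Triton X-100 with protease and phosphatase inhibitors. Lysates were run on SDS-PAGE, transferred to nitrocellulose and probed with phospho-specific antibodies.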
# [5] = molecular target: RAC-alpha serine/threonine-protein kinase (Homo sapiens) (UniProt P31749); assay: Inhibition of AKT in human HCC827 cells assessed as reduction in PRAS40 phosphorylation at T246 residue at 5 umol/L measured after 5 hrs by Western blot analysis; assay type: cell-based; details: dose 5.0 µmol/L
# Mus musculus = assay: In vivo inhibition of AKT in human NCI-H292 cells xenografted mouse at 120 mg/kg, po administered as single dose measured after 12 hrs by immunoprecipitation assay; assay type: functional, organism-based
# SK-BR-3 [6] = assay: Synergistic antiproliferative activity against human SK-BR-3 cells assessed as combination index at ED50 treated 24 hrs prior to lapatinib and measured after 72 hrs by celltiter-glo assay; assay type: functional; details: time 96 hrs
# HCC70 [7] = assay: Synergistic antiproliferative activity against human HCC70 cells assessed as combination index at ED50 measured after 96 hrs in presence of lapatinib by celltiter-glo assay; assay type: functional
# HCC70 [8] = assay: Synergistic antiproliferative activity against human HCC70 cells assessed as combination index at ED75 treated 24 hrs prior to lapatinib and measured after 72 hrs by celltiter-glo assay; assay type: functional; details: time 96 hrs
# SK-OV-3 [9] = assay: Synergistic antiproliferative activity against human SK-OV-3 cells assessed as combination index at ED75 measured after 96 hrs in presence of lapatinib by celltiter-glo assay; assay type: functional
# HCC70 [10] = assay: Synergistic antiproliferative activity against human HCC70 cells assessed as combination index at ED90 treated 24 hrs prior to lapatinib and measured after 72 hrs by celltiter-glo assay; assay type: functional; details: time 96 hrs
# HCC1954 [11] = assay: Synergistic antiproliferative activity against human HCC1954 cells assessed as combination index at ED90 treated 24 hrs prior to lapatinib and measured after 72 hrs by celltiter-glo assay; assay type: functional; details: time 96 hrs
# SK-OV-3 [12] = assay: Synergistic antiproliferative activity against human SK-OV-3 cells assessed as combination index at ED90 treated 24 hrs prior to lapatinib and measured after 72 hrs by celltiter-glo assay; assay type: functional; details: time 96 hrs
# HCC1954 [13] = assay: Synergistic antiproliferative activity against lapatinib pretreated human HCC1954 cells assessed as combination index at ED90 measured after 72 hrs by celltiter-glo assay; assay type: functional
# NCI-N87 = assay: Synergistic antiproliferative activity against human NCI-N87 cells assessed as combination index at ED90 measured after 96 hrs in presence of lapatinib by celltiter-glo assay; assay type: functional
# [14] = molecular target: RAC-alpha serine/threonine-protein kinase (Homo sapiens) (UniProt P31749); assay: Inhibition of AKT phosphorylation at S473 residue in human HCC70 cells at 1 umol/L measured after 3 to 24 hrs in presence of lapatinib by Western blot analysis; assay type: cell-based; details: dose 1.0 µmol/L, time 3-24 hrs
# Procedure, shortened: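 HCC70 cells at ~70% confluence were exposed to 10 µmol/L lapatinib, 1 µmol/L MK-2206, or both, for 0, 3, 6, 12 or 24 h. Lysates were prepared in Triton X-100/Tris buffer (pH 7.5) with protease and phosphatase inhibitors. Immunoblots after SDS-PAGE and nitrocellulose transfer were probed for pAkt and pS6.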
# BT-474 = assay: Synergistic antiproliferative activity against human BT-474 cells assessed as combination index at ED75 preincubated for 24 hrs followed by compound washout and subsequent docetaxel addition and measured after 72 hrs by celltiter-glo assay; assay type: functional
# Procedure, shortened: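 Sequential schedule. Cells were seeded at 2 to 3 × 10³ per well in RPMI 1640 with 10% FBS and dosed 24 h after plating. They were exposed to the Akt inhibitor for 24 h, washed free of it, then given docetaxel for a further 72 h. Fixed concentration ratios spanned each agent's IC₅₀. ATP was read by CellTiter-Glo, and Chou–Talalay CI was calculated at ED50, ED75 and ED90.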
# HCC70 [15] = assay: Synergistic antiproliferative activity against human HCC70 cells assessed as combination index at ED90 measured after 72 hrs in presence of docetaxel by celltiter-glo assay; assay type: functional; procedure, shortened: as §1
# MDA-MB-468 = assay: Synergistic antiproliferative activity against human MDA-MB-468 cells assessed as combination index at ED90 measured after 72 hrs in presence of docetaxel by celltiter-glo assay; assay type: functional
# NCI-H460 = assay: Synergistic antiproliferative activity against human NCI-H460 cells assessed as combination index at ED50 measured after 72 hrs in presence of camptothecin by celltiter-glo assay; assay type: functional
# NCI-H1993 [16] = assay: Synergistic antiproliferative activity against human NCI-H1993 cells assessed as combination index at ED25 to ED90 measured after 72 hrs in presence of carboplatin by celltiter-glo assay; assay type: functional
# NCI-H1703 = assay: Synergistic antiproliferative activity against human NCI-H1703 cells assessed as combination index at ED25 to ED90 measured after 72 hrs in presence of carboplatin by celltiter-glo assay; assay type: functional
# NCI-H1993 [17] = assay: Synergistic antiproliferative activity against human NCI-H1993 cells assessed as combination index at ED25 to ED90 measured after 72 hrs in presence of gemcitabine by celltiter-glo assay; assay type: functional
# NCI-H441 = assay: Induction of apoptosis in human NCI-H441 cells assessed as fold induction of capsase-3/7 activity measured after 24 to 48 hrs in presence of carboplatin by caspase-glo 3/7 assay; assay type: functional; details: time 24-48 hrs
# Sequence of RAC-alpha serine/threonine-protein kinase (Homo sapiens) (P31749 whole entry): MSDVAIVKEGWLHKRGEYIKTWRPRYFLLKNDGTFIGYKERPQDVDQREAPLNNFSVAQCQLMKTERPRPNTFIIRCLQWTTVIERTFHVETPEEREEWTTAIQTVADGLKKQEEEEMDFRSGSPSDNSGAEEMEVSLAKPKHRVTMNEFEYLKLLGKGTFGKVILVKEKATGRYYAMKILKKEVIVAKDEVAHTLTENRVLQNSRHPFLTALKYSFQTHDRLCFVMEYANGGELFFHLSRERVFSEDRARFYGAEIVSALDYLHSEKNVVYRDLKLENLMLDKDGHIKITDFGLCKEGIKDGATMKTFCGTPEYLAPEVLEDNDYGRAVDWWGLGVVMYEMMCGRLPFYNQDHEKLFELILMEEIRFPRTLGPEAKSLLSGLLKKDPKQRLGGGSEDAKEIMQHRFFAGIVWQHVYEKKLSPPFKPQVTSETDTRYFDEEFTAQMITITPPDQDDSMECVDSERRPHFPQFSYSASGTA
smiles,measurement,setting,value
Cl.NC1(c2ccc(-c3nc4ccn5c(=O)[nH]nc5c4cc3-c3ccccc3)cc2)CCC1,CI50,NCI-H1299 [1],0.28
same,CI50,Calu-6,0.49
same,CI75,NCI-H358,0.19
same,CI90,SK-BR-3 [2],0.09
same,Ratio IC50,NCI-H1299 [3],>7.9
same,Activity,NCI-H292,inactive
same,inhibition,[4],Active
same,inhibition,[5],Active
same,inhibition,Mus musculus,Active
same,CI50,SK-BR-3 [6],0.18
same,CI50,HCC70 [7],0.18
same,CI75,HCC70 [8],0.18
same,CI75,SK-OV-3 [9],0.18
same,CI90,HCC70 [10],0.18
same,CI90,HCC1954 [11],0.18
same,CI90,SK-OV-3 [12],0.18
same,CI90,HCC1954 [13],0.18
same,CI90,NCI-N87,0.18
same,inhibition,[14],Active
same,CI75,BT-474,1.5
same,CI90,HCC70 [15],0.5
same,CI90,MDA-MB-468,0.9
same,CI50,NCI-H460,0.39
same,CI,NCI-H1993 [16],0.44
same,CI,NCI-H1703,0.53
same,CI,NCI-H1993 [17],0.14
same,fold change (FC),NCI-H441,2.3
